In PMC5267326 (Chemical Science, 2015):

How the values were obtained:
[1] = system: FGF2 binding to cell surface heparan sulfate (wild-type CHO cells); assay: Inhibition of FGF2 binding to cell surface HS on wild-type CHO cells; details: for IC50: read-out: IC50 against FGF2 binding, biotinylated FGF2 2.5 nM, on ice, mean ± SD of n = 3–4; for inhibition of FGF2 binding (in words): up to 100 μM
Outline: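 Wild-type CHO cells grown to confluence in F12/10% FBS, lifted enzyme-free and washed in PBS. Pre-incubated with test compound in PBS/0.1% BSA for 10 min on ice. Biotinylated FGF2 (2.5 nM) added for 30 min on ice. After washing, detected with streptavidin-PE-Cy5 or streptavidin-Cy5 by flow cytometry as geometric mean fluorescence. Expressed as % of binding without compound and plotted against concentration.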

[2] = system: soluble RAGE (sRAGE) binding to cell surface HS; assay: Inhibition of sRAGE binding to cell surface HS on CHO cells; details: for sRAGE binding inhibition at 10 μM (in words): 10 μM compound, cell surface HS
Outline: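 CHO cells lifted enzyme-free and washed in PBS. Test compound at 10 μM pre-incubated in PBS/0.1% BSA for 10 min on ice. Biotinylated sRAGE (2 μg mL−1) added for 1 h on ice. After washing, bound protein detected with streptavidin-PE-Cy5 or streptavidin-Cy5 by flow cytometry as geometric mean fluorescence. Reported relative to no-compound binding, means ± SD.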

[3] = cited from earlier work
[4] = In vivo neutralization of fondaparinux in mice; details: fondaparinux 0.5 mg kg^–1 s.c., 16 mg kg^–1 i.v.
Outline: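 Wild-type mice (8 weeks, ~20–30 g), n = 3 per group. Baseline tail bleed 30 min before dosing. Fondaparinux 0.5 mg kg−1 in PBS given s.c. After 10 min, tail-vein i.v. dosing of test compound (16 mg kg−1, DMSO–water), DMSO–H2O vehicle or protamine (16 mg kg−1, PBS). Blood drawn 5 min later into 3.2% citrate. Plasma anti-FXa colorimetric assay (405 nm) read against a calibration curve. Means ± SD.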

| Molecule | IC50 [1] [µM] | sRAGE binding inhibition at 10 μM (in words) [2] | further results |
| --- | --- | --- | --- |
| CC(=O)Nc1ccc2nc(C)cc(N)c2c1 [Acetyl-hemisurfen (3), 6-acetamido-4-aminoquinaldine] | > 100 | no inhibitory activity | inhibition of FGF2 binding (in words) [1]: did not inhibit; IC50 ([2]; read-out: IC50 inhibition of sRAGE binding to HS, CHO cells, biotinylated sRAGE 2 μg mL^–1): > 100 µM |
| Cc1ccc2cc(NC(=O)Nc3ccc4nc(C)ccc4c3)ccc2n1 [Deaminated surfen (6), 1,3-Bis(2-methylquinolin-6-yl)urea] | > 100 | no inhibitory activity |  |
| COc1cc(C)nc2ccc(NC(=O)Nc3ccc4nc(C)cc(OC)c4c3)cc12 [Methoxy surfen (5), 1,3-bis(4-methoxy-2-methyl-quinolin-6-yl)urea] | > 100 |  |  |
| Cc1cc(N)c2cc(NC(=S)Nc3ccc4nc(C)cc(N)c4c3)ccc2n1 [Thio surfen (4), N,N′-bis-(4-amino-2-methyl-6-quinolyl)-thiourea] | 8 ± 0.2 |  |  |
| Cc1cc(N)c2cc(NC(N)=O)ccc2n1 [Hemisurfen (2), 4-Amino-2-methyl-6-quinolyl-urea] | > 100 | no inhibitory activity | inhibition of FGF2 binding (in words) [1]: did not inhibit |
| Nc1ccnc2ccccc12 [4-aminoquinoline] |  |  | pKa of the protonated form [3]: ~8.5 |
| protamine |  |  | neutralizing fondaparinux in vivo (in words) [4]: ineffective |
